Source: ChEMBL document CHEMBL1134407, “Novel seco cyclopropa[c]pyrrolo[3,2-e]indole bisalkylators bearing a 3,3'-arylenebisacryloyl group as a linker” (J Med Chem, 2001)
Values after ≈ are worked out from the molar mass of the structure shown.

Assays:
HeLa = assay: Inhibitory activity against HeLaS3 human uterine cervix carcinoma cells; assay type: functional, cell-based
In short: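 HeLaS3 human uterine cervix carcinoma cells were exposed to the drug. The value is the drug concentration that inhibits cell growth by 50%.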

Mus musculus [1] = organism: Mus musculus; assay: Percentage tumor growth inhibition as compared with the untreated group; assay type: functional; design: concentration or dose not given beside the values
Mus musculus [2] = organism: Mus musculus; assay: Percentage change in body weight; assay type: functional
Mus musculus [3] = organism: Mus musculus; assay: Ratio between maximum dose within 10% body weight loss to tumor growth inhibition; assay type: functional
A2780 = assay: Cytotoxicity against human cancer cell lines A2780 (ovarian); assay type: functional, cell-based
DLD-1 = assay: Cytotoxicity against human cancer cell lines DLD-1 of colon.; assay type: functional, cell-based
[4] = tested on: KATO III stomach cancer cell line; assay: Cytotoxicity against human cancer cell lines KATO III (gastric); assay type: functional, cell-based
SBC-3 = assay: Cytotoxicity against human cancer cell lines SBC-3 of lung; assay type: functional, cell-based
[5] = Cytotoxicity against human cancer cell lines SBC-3 /ADR of lung (adriamycin resistant); assay type: functional, cell-based
ZR-75-1 = assay: Cytotoxicity against human cancer cell lines ZR-75-1 of breast.; assay type: functional, cell-based
Homo sapiens [6] = assay: Antitumor activity against human colon CX-1 tumor Xenografts in Athymic mice at a dose of 9180 micro g/kg; assay type: functional
In short: (§1)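 Athymic mice carried implanted human colon CX-1 tumor xenografts. Each line gives the dose in μg/kg. Read-out is percentage tumor growth inhibition relative to the untreated group.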

Homo sapiens [7] = assay: Antitumor activity against human colon CX-1 tumor Xenografts in Athymic mice at a dose of 15.6 micro g/kg; assay type: functional
In short: (§2)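 Athymic mice bearing human colon CX-1 tumour xenografts. Dose given in µg/kg. Read-out is percent tumour growth inhibition (TGI) relative to the untreated group.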

Homo sapiens [8] = assay: Antitumor activity against human colon CX-1 tumor Xenografts in Athymic mice at a dose of 7.81 micro g/kg; assay type: functional; in short: as §2
PC-3 = assay: Cytotoxicity against human cancer cell lines PC-3 of lung; assay type: functional, cell-based
Homo sapiens [9] = assay: Antitumor activity against human colon CX-1 tumor Xenografts in Athymic mice at a dose of 3.91 micro g/kg; assay type: functional; in short: as §1
[10] = Homo sapiens, HeLa, read-out: IC50

Row | IC50 (HeLa; [10]) [ng/mL] | Structure (SMILES) | Inhibition (Mus musculus [1]) [%] | Body weight change (Mus musculus [2]) [%] | Ratio (Mus musculus [3]) | also measured
1 | 3.25 (≈ 3.32 nM) | COC(=O)c1c(C(F)(F)F)[nH]c2c(O)cc3c(c12)[C@H](CCl)CN3C(=O)/C=C/c1ccc(/C=C/C(=O)N2C[C@@H](CCl)c3c2cc(O)c2[nH]c(C(F)(F)F)c(C(=O)OC)c32)c2cc3ccccc3cc12 | 82 | -6 | 3.5 | –
2 | 0.141 (≈ 0.148 nM) | COC(=O)c1c(C(F)(F)F)[nH]c2c(O)cc3c(c12)[C@H](CCl)CN3C(=O)/C=C/c1ccc(-c2ccc(/C=C/C(=O)N3C[C@@H](CCl)c4c3cc(O)c3[nH]c(C(F)(F)F)c(C(=O)OC)c43)cc2)cc1 | 83 | 4 | 3.7 | –
3 | 54.6 (≈ 62.1 nM) | COC(=O)c1c(C(F)(F)F)[nH]c2c(O)cc3c(c12)[C@H](CCl)CN3C(=O)/C=C/c1cccc(/C=C/C(=O)N2C[C@@H](CCl)c3c2cc(O)c2[nH]c(C(F)(F)F)c(C(=O)OC)c32)c1 | 91 | -5 | – | –
4 | – | COC(=O)c1c(C(F)(F)F)[nH]c2c(O)cc3c(c12)[C@H](CCl)CN3C(=O)/C=C/c1ccc(/C=C/C(=O)N2C[C@@H](CCl)c3c2cc(O)c2[nH]c(C(F)(F)F)c(C(=O)OC)c32)c2c1OCCO2 | 91 | 3 | 9 | IC50 (HeLa; hela): 0.00276 ng/mL (≈ 0.00294 nM)
5 | 1.51 (≈ 1.54 nM) | COC(=O)c1c(C(F)(F)F)[nH]c2c(O)cc3c(c12)[C@H](CCl)CN3C(=O)/C=C/c1c2ccccc2c(/C=C/C(=O)N2C[C@@H](CCl)c3c2cc(O)c2[nH]c(C(F)(F)F)c(C(=O)OC)c32)c2ccccc12 | 75 | -18 | – | –
6 | 9.71 (≈ 10.3 nM) | COC(=O)c1c(C(F)(F)F)[nH]c2c(O)cc3c(c12)[C@H](CCl)CN3C(=O)/C=C/c1cc(OC)c(/C=C/C(=O)N2C[C@@H](CCl)c3c2cc(O)c2[nH]c(C(F)(F)F)c(C(=O)OC)c32)cc1OC | 81 | 3 | >6.5 | –
7 | – | COC(=O)c1c(C(F)(F)F)[nH]c2c(O)cc3c(c12)[C@H](CCl)CN3C(=O)c1cc2cc(-c3ccc4[nH]c(C(=O)N5C[C@@H](CCl)c6c5cc(O)c5[nH]c(C(F)(F)F)c(C(=O)OC)c65)cc4c3)ccc2[nH]1 | 84 | 1 | 3.3 | IC50 (HeLa; hela): 0.0049 ng/mL (≈ 0.00499 nM)
8 | 87.6 (≈ 99.6 nM) | COC(=O)c1c(C(F)(F)F)[nH]c2c(O)cc3c(c12)[C@H](CCl)CN3C(=O)/C=C/c1ccccc1/C=C/C(=O)N1C[C@@H](CCl)c2c1cc(O)c1[nH]c(C(F)(F)F)c(C(=O)OC)c21 | 70 | -6 | – | –
9 | – | CCc1c(/C=C/C(=O)N2C[C@@H](CCl)c3c2cc(O)c2[nH]c(C(F)(F)F)c(C(=O)OC)c32)ccc(/C=C/C(=O)N2C[C@@H](CCl)c3c2cc(O)c2[nH]c(C(F)(F)F)c(C(=O)OC)c32)c1CC | – | – | – | IC50 (HeLa; hela): 0.00138 ng/mL (≈ 0.00147 nM)
10 | 0.523 (≈ 0.518 nM) | COC(=O)c1c(C(F)(F)F)[nH]c2c(O)cc3c(c12)[C@H](CCl)CN3C(=O)/C=C/c1ccc(/C=C/C(=O)N2C[C@@H](CCl)c3c2cc(O)c2[nH]c(C(F)(F)F)c(C(=O)OC)c32)c2c1C(=O)c1ccccc1C2=O | 84 | -4 | 6.6 | –
11 | – | COc1cccc2c1C(=O)c1c(O)c3c(c(O)c1C2=O)C[C@@](O)(C(=O)CO)C[C@@H]3O[C@H]1C[C@H](N)[C@H](O)[C@H](C)O1 [DOXORUBICIN] | – | – | – | IC50 (A2780; Homo sapiens, A2780, read-out: IC50): 12.1 ng/mL (≈ 22.3 nM); IC50 (DLD-1): 136 ng/mL (≈ 250 nM); IC50 [4]: 905 ng/mL (≈ 1670 nM); IC50 (SBC-3; Homo sapiens, SBC-3, read-out: IC50): 11.2 ng/mL (≈ 20.6 nM); IC50 [5]: 129 ng/mL (≈ 237 nM); IC50 (ZR-75-1; Homo sapiens, ZR-75-1, read-out: IC50): 6.39 ng/mL (≈ 11.8 nM)
12 | – | COC(=O)c1c(C(F)(F)F)[nH]c2c(O)cc3c(c12)[C@H](CCl)CN3C(=O)/C=C/c1ccc(/C=C/C(=O)N2C[C@@H](CCl)c3c2cc(O)c2[nH]c(C(F)(F)F)c(C(=O)OC)c32)c(OC)c1OC | 89 | -1 | 4.6 | IC50 (HeLa; hela): 0.00158 ng/mL (≈ 0.00168 nM)
13 | – | CO[C@@]12[C@H](COC(N)=O)C3=C(C(=O)C(C)=C(N)C3=O)N1C[C@@H]1N[C@@H]12 [MITOMYCIN] | – | – | – | Inhibition (Homo sapiens [6]): 65%
14 | – | Cc1c[nH]c2c(O)cc3c(c12)[C@H](CCl)CN3C(=O)c1cc2cc(NC(=O)Nc3ccc4[nH]c(C(=O)N5C[C@@H](CCl)c6c5cc(O)c5[nH]cc(C)c65)cc4c3)ccc2[nH]1 [BIZELESIN] | 90 | -3 | 8.4 | Inhibition (Homo sapiens [7]): 56%; Inhibition (Homo sapiens [8]): 53%
15 | > 100 | COC(=O)c1c(C(F)(F)F)[nH]c2c(O)cc3c(c12)[C@H](CCl)CN3C(=O)/C=C/c1cccc(-c2ccc(-c3cccc(/C=C/C(=O)N4C[C@@H](CCl)c5c4cc(O)c4[nH]c(C(F)(F)F)c(C(=O)OC)c54)c3)cc2)c1 | – | – | – | –
16 | 48.3 (≈ 46.8 nM) | COC(=O)c1c(C(F)(F)F)[nH]c2c(O)cc3c(c12)[C@H](CCl)CN3C(=O)/C=C/c1ccc(-c2ccc(-c3ccc(/C=C/C(=O)N4C[C@@H](CCl)c5c4cc(O)c4[nH]c(C(F)(F)F)c(C(=O)OC)c54)cc3)cc2)cc1 | 84 | -11 | – | –
17 | – | COC(=O)c1c(C(F)(F)F)[nH]c2c(O)cc3c(c12)[C@H](CCl)CN3C(=O)/C=C/c1ccc(/C=C/C(=O)N2C[C@@H](CCl)c3c2cc(O)c2[nH]c(C(F)(F)F)c(C(=O)OC)c32)cc1 | 89 | -5 | 30.7 | IC50 (A2780; a2780): 0.000397 ng/mL (≈ 0.000451 nM); IC50 (DLD-1): 0.0149 ng/mL (≈ 0.0169 nM); IC50 (HeLa; hela): 0.00274 ng/mL (≈ 0.00312 nM); IC50 [4]: 0.816 ng/mL (≈ 0.928 nM); IC50 (PC-3): 0.148 ng/mL (≈ 0.168 nM); IC50 (SBC-3; sbc-3): 0.00122 ng/mL (≈ 0.00139 nM); IC50 [5]: 0.00349 ng/mL (≈ 0.00397 nM); IC50 (ZR-75-1; zr-75-1): 0.00463 ng/mL (≈ 0.00526 nM); Inhibition (Homo sapiens [9]): 77%; Inhibition (Homo sapiens [8]): 83%

Row | Structure (SMILES) | IC50 (HeLa; [10]) [ng/mL] | Inhibition (Mus musculus [1]) [%] | Body weight change (Mus musculus [2]) [%] | Ratio (Mus musculus [3]) | also measured
18 | COC(=O)c1c(C(F)(F)F)[nH]c2c(O)cc3c(c12)[C@H](CCl)CN3C(=O)/C=C/c1ccc(/C=C/C(=O)N2C[C@@H](CCl)c3c2cc(O)c2[nH]c(C(F)(F)F)c(C(=O)OC)c32)c2ccccc12 | 0.011 (≈ 0.0118 nM) | 85 | 3 | 7.4 | –
19 | COC(=O)c1c(C(F)(F)F)[nH]c2c(O)cc3c(c12)[C@H](CCl)CN3C(=O)/C=C/c1ccc(/C=C/C(=O)N2C[C@@H](CCl)c3c2cc(O)c2[nH]c(C(F)(F)F)c(C(=O)OC)c32)c2c(OC)ccc(OC)c12 | 0.00934 (≈ 0.00944 nM) | – | – | – | –
20 | COC(=O)c1c(C(F)(F)F)[nH]c2c(O)cc3c(c12)[C@H](CCl)CN3C(=O)/C=C/c1ccc(/C=C/C(=O)N2C[C@@H](CCl)c3c2cc(O)c2[nH]c(C(F)(F)F)c(C(=O)OC)c32)c2c1OCO2 | 0.00595 (≈ 0.00644 nM) | 90 | -2 | 13.3 | –
21 | COC(=O)c1c(C(F)(F)F)[nH]c2c(O)cc3c(c12)[C@H](CCl)CN3C(=O)/C=C/c1ccc(-c2ccc(/C=C/C(=O)N3C[C@@H](CCl)c4c3cc(O)c3[nH]c(C(F)(F)F)c(C(=O)OC)c43)cn2)nc1 | 0.0198 (≈ 0.0207 nM) | 88 | 4 | 3.6 | –
